Results published in PubChem BioAssay AID493160 (Sanford-Burnham Center for Chemical Genomics, 2011).
Out of some 340,000 compounds screened, about 540 (0.16%) were called active. The sample holds actives, similar compounds and a random draw of the others, so the mix is not that of the screen. Values without a mark were called inactive.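 The calls were made as follows: active = inhibition above about 35% when tested at 20 µM (limit read from the data); inactive = the rest.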

Each compound was assayed against Hexokinase HKDC1 (Homo sapiens) (UniProt Q2TB90) (assay: blockers of human HKDC1 enzyme activity – biochemical, fluorescence, uHTS, primary screen (AID 493160;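 also: plate controls were DMSO wells with enzyme for no effect and DMSO wells lacking enzyme for full effect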)). Conditions: recombinant HKDC1, G6PDH/diaphorase resazurin coupled fluorescence; at 20 µM; active compounds read high.
Chain of Hexokinase HKDC1 (Homo sapiens) (Q2TB90 whole entry, looked up): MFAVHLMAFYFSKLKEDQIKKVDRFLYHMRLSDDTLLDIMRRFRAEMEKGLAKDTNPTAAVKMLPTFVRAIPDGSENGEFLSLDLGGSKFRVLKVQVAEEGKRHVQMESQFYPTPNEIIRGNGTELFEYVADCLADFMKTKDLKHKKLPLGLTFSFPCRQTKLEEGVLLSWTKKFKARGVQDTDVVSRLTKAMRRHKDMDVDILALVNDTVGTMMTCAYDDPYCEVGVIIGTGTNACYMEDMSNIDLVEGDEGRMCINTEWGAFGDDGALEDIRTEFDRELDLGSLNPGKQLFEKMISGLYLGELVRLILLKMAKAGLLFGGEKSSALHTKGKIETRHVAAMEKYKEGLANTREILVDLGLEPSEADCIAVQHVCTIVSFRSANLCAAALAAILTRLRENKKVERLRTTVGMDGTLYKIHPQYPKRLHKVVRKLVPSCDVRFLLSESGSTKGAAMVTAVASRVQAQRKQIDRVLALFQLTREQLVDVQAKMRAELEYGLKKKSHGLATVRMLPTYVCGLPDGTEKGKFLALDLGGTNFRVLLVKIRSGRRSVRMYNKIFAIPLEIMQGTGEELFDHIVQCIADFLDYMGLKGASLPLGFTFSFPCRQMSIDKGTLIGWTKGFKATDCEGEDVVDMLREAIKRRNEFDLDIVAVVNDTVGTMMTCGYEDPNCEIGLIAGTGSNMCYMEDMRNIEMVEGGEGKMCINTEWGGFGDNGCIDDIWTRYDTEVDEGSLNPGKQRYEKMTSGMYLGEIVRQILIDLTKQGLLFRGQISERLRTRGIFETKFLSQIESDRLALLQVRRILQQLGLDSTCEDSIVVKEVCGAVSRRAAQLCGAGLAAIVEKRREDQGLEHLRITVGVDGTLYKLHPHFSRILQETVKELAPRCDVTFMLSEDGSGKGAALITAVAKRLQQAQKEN
Procedure, shortened: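 Test system: Recombinant HKDC1 (HK5) hexokinase enzyme, produced in-house | Input: HKDC1 at 5 µg/mL | Buffer or medium: Tris pH 8.0 buffer with MgCl2, Tween-20, BSA, BME | Schedule: 90 min reaction incubation at room temperature, dark | Technique: Resazurin-to-resorufin fluorescence via G6PDH and diaphorase coupling, 525/613 nm | Controls: DMSO wells with and without enzyme mix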

| SMILES | inhibition |
| --- | --- |
| Cc1nc2ccc(N)nc2nc1C | -5.39% |
| COc1ccc(CCNc2nc3ccc(C)cc3n3cnnc23)cc1OC | 8.2% |
| Cc1cc(-c2n[nH]c(=S)n2/N=C/C(Br)=C/c2ccccc2)n[nH]1 | 29.1% |
| Nc1c(NCCc2ccccc2)c2ccccc2oc1=O | -1.28% |
| CCC(C)CN1CCC(CO)(Cc2ccccc2Cl)CC1 (configuration not stated) | -10.2% |
| Clc1ccc(C[n+]2cc(-c3ccc(Cl)cc3)n3c2CCC3)cc1 | -3.08% |
| O=C(NC(=O)c1ccccc1)Nc1ccccc1O | 2.6% |
| C=CCCN(Cc1ccccc1)S(=O)(=O)c1ccccc1Br | 2.98% |
| COc1ccccc1N(C(=O)Cn1nnc2ccccc21)C(C(=O)NCc1ccco1)c1ccc(C)o1 (configuration not stated) | -6.23% |
| C/C=C/c1ccc(OCC(=O)NNC(=O)CN(C)S(=O)(=O)c2ccc(C)cc2)c(OC)c1 | 0.23% |
| CCOC(=O)CSc1nncc2ccc(OC)c(OC)c12 | -9.31% |
| CCN(Cc1ccccc1)S(=O)(=O)c1cc2c3c(c1)CCN3C(=O)CC2 | 4.66% |
| CCOC(=O)c1ccccc1NC(=O)COC(=O)C(Cc1c[nH]c2ccccc12)NC(C)=O (configuration not stated) | 0.25% |
| O=C1C(=O)N(CCCN2CCOCC2)C(c2ccc([N+](=O)[O-])cc2)/C1=C(\O)c1ccc2c(c1)OCCO2 (configuration not stated) | -4.72% |
| COc1ccc(CN2CC(C(=O)NCCc3ccc(Cl)cc3)CC2=O)cc1 (configuration not stated) | -3.16% |
| CCn1cc(C(=O)N2CCN(Cc3ccc4c(c3)OCO4)CC2)c2cc(OC)c(OC)cc2c1=O | -2.84% |
| CCOC(=O)c1ccc2c(c1)nc(SCC(=O)NC(C)C)n2CC | -4.33% |
| COCCN(C(=O)CSCc1ccc(C)cc1)c1c(N)n(CC(C)C)c(=O)[nH]c1=O | -4.58% |
| CC(C)(C)c1cc(CN2CCN(CCC#N)CC2)cc(C(C)(C)C)c1O | 3.39% |
| CCC1SC2=NCCN2C1(O)c1ccc(Cl)cc1 (configuration not stated) | 10.4% |
| Cc1cc(Cl)c2oc(C(=O)N3CCC(O)(c4ccccc4)CC3)c(C)c2c1 | -1.23% |
| COc1cc(Cl)c(C)cc1NC(=O)CSc1nnc(CN2CCCC2)o1 | -4.86% |
| O=C(c1cccnc1)N(c1cc2sc(=O)oc2c2ccccc12)S(=O)(=O)c1ccccc1 | 38.2% (active) |
| CC1Cc2ccccc2N1S(=O)(=O)c1cccc(C(=O)OCC(=O)N2CCOCC2)c1 (configuration not stated) | -4.82% |
| O=C1Nc2cc(C(=O)N3CCC(N4CCCCC4)CC3)ccc2S/C1=C\c1ccccc1 | -1.91% |
| CCCc1nc2oc3c(OCC)ncnc3c2c2c1COC(C)(C)C2 | 37.7% (active) |

| SMILES | inhibition |
| --- | --- |
| CC(C)N(Cc1nnc(-c2ccccc2Br)o1)C(=O)c1cc(Cl)nc2ccccc12 | 0.82% |
| Cc1cc(C)c2oc(C(=O)Nc3ccc(S(=O)(=O)Nc4nccc(C)n4)cc3)cc(=O)c2c1 | 0.48% |
| O=[N+]([O-])c1ccc(N2CCN(c3ccc(F)cc3)CC2)cn1 | 3.5% |
| CCC(C)c1ccc(O)c(/C=N/O)c1 (configuration not stated) | -1.01% |
| CC(C)=CC(=O)Nc1nnc(-c2ccc(F)cc2)s1 | 6.59% |
| CC1CN(C2CCN(C(=O)COc3ccccc3)CC2)CC(C)O1 (configuration not stated) | 1.62% |
| CCCCCC1CC(COc2ccccc2)OC1=O (configuration not stated) | -1.3% |
| CC1CCN(S(=O)(=O)c2ccc(S(=O)(=O)NCc3cccnc3)cc2)CC1 | -6.19% |
| Cc1cc2cc3c(N)[nH]nc3nc2cc1C | 1.11% |
| COc1cc(OC)cc(C(=O)NCC(=O)N2CCCCCCC2)c1 | -3.62% |
| O=c1oc2ccccc2c(=O)c2ccccc12 | -8.91% |
| COc1ccc(CNC(=O)CCN2C(=O)c3ccccc3C2=O)cc1 | 0.43% |
| O=c1[nH]n2c(-c3ccccc3)nc(O)c2c2ccccc12 | -18.8% |
| CCn1cc(C(=O)OCC(=O)Nc2cccc(C)c2)c(=O)c2ccc(C)nc21 | -3.21% |
| COc1cc(CO)ccc1OCC(=O)Nc1cccc2ccccc12 | -1.93% |
| Cc1c(-c2ccccc2)cn2c1-c1ccc(C)n1CC2 | 1.47% |
| COc1ccc(S(=O)(=O)N2CCCC2CNC(=O)C(=O)NC2CC2)cc1 (configuration not stated) | 0.83% |
| O=C(Cn1c2[n+](c3ccc(C(F)(F)F)cc31)CCCCC2)Nc1c(F)cccc1F | 1.03% |
| CN1CCN(c2ccccc2NC(=O)COc2ccc(C3CCCCC3)cc2)CC1 | -0.75% |
| Cc1nn(C)cc1S(=O)(=O)N1CCN(c2ccc(F)cc2)CC1 | -0.86% |
| CCOC(=O)C(C)n1nc(-c2ccccc2)c2ccccc2c1=O (configuration not stated) | -7.97% |
| CCc1[nH]nc(C(=O)N2CCCC(CNS(=O)(=O)c3cccs3)C2)c1C (configuration not stated) | -4.96% |
| Cc1ccc(S(=O)(=O)NC(=O)COc2ccccc2C)cc1 | -6.13% |
| COc1ccc(O)c(C(=O)c2cnc3onc(C(C)C)c3c2)c1 | -4.62% |
| CCN(CC)C(=O)CSc1nc2ccccc2n1CC(=O)N1CCN(c2ccccc2OC)CC1 | -2.34% |
| Cc1onc(-c2ccc(Cl)cc2)c1-c1ccnn1S(=O)(=O)c1ccc(Cl)cc1 | 0.4% |
